Test results reported in publication PMC11909274 (Nature Communications, 2025).

Columns and labels:
[1] = tested on: CHP-212-R(mix) and resistant monoclonal sublines R1-R6 (heterozygous USP7 V517F); test: Cell viability assay; settings: for sensitivity of the resistant cells to other agents: SRB, 3 days exposure (Fig. 1d)
[2] = tested on: c-caspase-3, c-caspase-7, c-PARP, p53, p21, Rad18, DNMT1, UHRF1 in CHP-212 resistant variants; assay type: cell-based, human; settings: resistant variants relative to the parent cells, 48 h, Western blotting
Procedure, shortened: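 CHP-212 parental and resistant cells were treated with test compound, 48 h for caspase-3/-7, cleaved caspases and PARP1, or 24 h for p53, p21, Rad18, DNMT1 and UHRF1. Lysis was in SDS buffer (50 mM Tris-HCl pH 6.8, 2% SDS, 100 mM DTT) with 15 min boiling, followed by SDS-PAGE on 7.5–12.5% gels. Primary antibodies were used at 1:1000 with HRP secondaries. Blots were repeated three times.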

[3] = tested on: CHP-212 R(mix) cells; test: Cell cycle distribution by flow cytometry; assay type: cell-based, human; settings: 24 h treatment
[4] = tested on: LNCaP V517F.KI#1 and V517F.KI#2 cells; test: Cell viability assay; assay type: cell-based, human; settings: LNCaP.V517F.KI vs WT
[5] = target: V517G^CD (Homo sapiens, UniProt Q93009, V517G); test: Isothermal titration calorimetry; assay type: binding; settings: ITC, USP7_V517G^CD
Procedure, shortened: (§1)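 His-tagged USP7 catalytic-domain mutants were expressed from pET28 in E. coli BL21(DE3), induced with 0.5 mM IPTG overnight at 17 °C, then purified by Ni–NTA and desalting. Protein was titrated with test compound on a MicroCal PEAQ-ITC at 25 °C, using an initial 0.5 μL injection then 20 injections of 2 μL. Kd came from a single-site binding model fit.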

[6] = tested on: USP4, USP8, USP9X, USP12, USP15, and USP34; settings: cited from earlier work
[7] = target: USP7_V517F^CD (Homo sapiens, UniProt Q93009, V517F); test: Ub-AMC in vitro enzyme assay; assay type: biochemical; settings: 50 nM USP7_V517F^CD, up to 0.5 μM USP7-797 or 1 μM FT671
[8] = tested on: CHP-212.V517F.KI#1 and CHP-212.V517F.KI#2 cells; test: Cell viability assay; assay type: cell-based, human; settings: CHP-212 V517F knock-in vs WT
[9] = tested on: Capan-1.V517F.OE cells; settings: Capan-1.V517F.OE vs WT.OE
[10] = target: V517F^CD (Homo sapiens, UniProt Q93009, V517F); test: Isothermal titration calorimetry; assay type: binding; settings: ITC, compared to the control groups (WT)
[11] = target: V517Y^CD (Homo sapiens, UniProt Q93009, V517Y); test: Isothermal titration calorimetry; assay type: binding; settings: ITC, USP7_V517Y^CD
Procedure, shortened: as §1

[12] = target: V517I^CD (Homo sapiens, UniProt Q93009, V517I); test: Isothermal titration calorimetry; assay type: binding; settings: ITC
Procedure, shortened: as §1

[13] = target: V517A^CD (Homo sapiens, UniProt Q93009, V517A); test: Isothermal titration calorimetry; assay type: binding; settings: ITC
Procedure, shortened: as §1

Chain of V517A^CD (Q93009 208-560 V517A): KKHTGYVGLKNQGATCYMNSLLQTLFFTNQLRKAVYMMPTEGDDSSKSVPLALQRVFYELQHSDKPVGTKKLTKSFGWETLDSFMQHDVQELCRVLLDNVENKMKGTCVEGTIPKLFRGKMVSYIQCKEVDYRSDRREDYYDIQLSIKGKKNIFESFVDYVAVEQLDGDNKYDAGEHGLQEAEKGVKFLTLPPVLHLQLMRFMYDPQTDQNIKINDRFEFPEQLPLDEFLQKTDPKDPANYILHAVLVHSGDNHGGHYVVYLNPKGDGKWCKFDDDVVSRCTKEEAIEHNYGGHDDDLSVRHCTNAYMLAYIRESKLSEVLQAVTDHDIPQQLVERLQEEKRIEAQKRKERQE
Chain of V517Y^CD (Q93009 208-560 V517Y): as the sequence (Q93009 208-560 V517A) above, with A310Y counted along it
Chain of V517I^CD (Q93009 208-560 V517I): as the sequence (Q93009 208-560 V517A) above, with A310I counted along it
Chain of V517G^CD (Q93009 208-560 V517G): as the sequence (Q93009 208-560 V517A) above, with A310G counted along it
Chain of V517F^CD (Q93009 208-560 V517F): as the sequence (Q93009 208-560 V517A) above, with A310F counted along it
Chain of USP7_V517F^CD (Q93009 208-560 V517F): as the sequence (Q93009 208-560 V517A) above, with A310F counted along it

SMILES: CC[C@]1(O)C[C@H]2CN(CCc3c([nH]c4ccccc34)[C@@](C(=O)OC)(c3cc4c(cc3OC)N(C=O)[C@H]3[C@@](O)(C(=O)OC)[C@H](OC(C)=O)[C@]5(CC)C=CCN6CC[C@]43[C@@H]65)C2)C1 [VCR]
- sensitivity of the resistant cells to other agents [1]: maintained sensitivity

SMILES: COc1cccc2c1C(=O)c1c(O)c3c(c(O)c1C2=O)C[C@@](O)(C(=O)CO)C[C@@H]3O[C@H]1C[C@H](N)[C@H](O)[C@H](C)O1 [Adriamycin]
- sensitivity of the resistant cells to other agents [1]: maintained sensitivity

SMILES: COc1ncnc(C2CC2)c1-c1ncc2cnn(Cc3ccc(-c4nc(C(F)(F)F)cn4C(C)C)cc3)c2n1 [KSQ4279]
- sensitivity of the resistant cells to other agents [1]: maintained sensitivity

SMILES: CC(C)C[C@H](NC(=O)[C@H](Cc1ccccc1)NC(=O)c1cnccn1)B(O)O [bortezomib]
- sensitivity of the resistant cells to other agents [1]: maintained sensitivity

SMILES: O=C(C[C@@H](C(F)F)n1ccc(F)n1)N1CCC(O)(Cn2cnc3c(cnn3-c3ccc(F)cc3)c2=O)CC1 [FT671]
- activation of apoptosis-related proteins (c-caspase-3, c-caspase-7, c-PARP) [2]: reduced activation
- cell-cycle distribution of resistant variants [3]: not profoundly altered
- fold reduction in sensitivity / higher IC50 than parental cells ([1]; resistant sublines vs parental CHP-212 cells): 83–213 fold
- sensitivity reduction [4]: 121- to 146 fold
- affinity compared to wild-type USP7 [5]: remain essentially unchanged
- response of other USP family members to FT671 [6]: resistant
- inhibition of V517F enzyme activity [7]: failed to inhibit
- sensitivity reduction [8]: 88–106 fold
- fold higher IC50 [9]: 48 fold
- fold decreased binding affinity of USP7_V517F [10]: 67 fold
- affinity compared to wild-type USP7 [11]: decreases significantly
- affinity compared to wild-type USP7 [12]: remain essentially unchanged
- affinity compared to wild-type USP7 [13]: remain essentially unchanged

SMILES: NS(=O)(=O)OC[C@@H]1C[C@@H](n2ccc3c(N[C@H]4CCc5ccccc54)ncnc32)C[C@@H]1O [MLN4924]
- sensitivity of the resistant cells to other agents [1]: maintained sensitivity

SMILES: CC(=O)O[C@H]1C(=O)[C@@]2(C)[C@H]([C@H](OC(=O)c3ccccc3)[C@]3(O)C[C@H](OC(=O)[C@H](O)[C@@H](NC(=O)c4ccccc4)c4ccccc4)C(C)=C1C3(C)C)[C@]1(OC(C)=O)CO[C@@H]1C[C@@H]2O [Taxol]
- sensitivity of the resistant cells to other agents [1]: maintained sensitivity
